APOBEC3A inh: blocks human APOBEC3A ssDNA deamination | inhibition, % at 20 µM | P31941 | 330,000 compounds, 0.41% hits | recombinant A3A, FAM/TAMRA ssDNA deamination fluorescence;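 active means at least 40% inhibition at 20 µM here, with at most 30% in a related deaminase screen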
ARFGAP1 inh: rat ARFGAP1 inhibition; AID 651572; 360,000 compounds, 0.26% hits; Arfgap1-stimulated ARF1 GTP hydrolysis, GDP FP detection; inhibition, % at 16.5 µM; Q62848;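 active means inhibition above a per-plate limit, mean inhibition of low control wells plus 3 SD, cut at about 25% in these data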
Target sequence (Q62848 1-136 limits assumed): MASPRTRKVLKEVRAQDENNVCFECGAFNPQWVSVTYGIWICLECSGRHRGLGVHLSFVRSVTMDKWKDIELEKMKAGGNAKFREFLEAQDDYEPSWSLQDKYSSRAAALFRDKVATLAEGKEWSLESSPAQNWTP
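Material – truncated rat Arfgap1 GAP domain · Buffer or medium – HEPES-based buffer, pH 7.5 · Reagent – human ARF1(Δ1-17)-GTP substrate · Dosing – 16.5 µM single point, 1.26% DMSO · Schedule – GTP hydrolysis reaction 2 h at 25 °C · Technique – GDP detection by fluorescence polarization · Benchmarks – No-Arfgap1 wells (100%) versus DMSO full-reaction wells (0%) · Repeats – single replicate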
Statin myotox sup: suppressors of simvastatin-induced myotoxicity in C2C12 myotubes. ATP luminescence, 48 h; scaled: DMSO 0, geranylgeraniol control 100. rescue of ATP level, % at 7.49 µM. 330,000 compounds, 0.78% hits;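 active means mean ATP rescue above about 67%, or every replicate alone reaching that limit, limit read from the data, passing the limit was not always enough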;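 further: myotubes were challenged with 10 µM simvastatin during compound exposure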
Mot1-301 SUMO: blocks SUMOylation pathway, rescuing yeast Mot1-301 growth. S. cerevisiae Mot1-301 growth rescue, ATP luminescence, 38.5C; percent above DMSO median, 100 means doubled. growth rescue, % at 18.8 µM. 320,000 compounds, 1% hits. AID 2716;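 active means every valid replicate shows activation above 250% relative to neutral control wells; inactive means the rest, any valid replicate at or below 250%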
ASAP1 GAP inh: blocks human ASAP1-stimulated Arf1 GTP hydrolysis. Q9ULH1. GDP FP detection. inhibition, % at 16.5 µM. 360,000 compounds, 0.19% hits; in the data active means inhibition above about 25%
Target sequence (Q9ULH1 325-724 limits assumed): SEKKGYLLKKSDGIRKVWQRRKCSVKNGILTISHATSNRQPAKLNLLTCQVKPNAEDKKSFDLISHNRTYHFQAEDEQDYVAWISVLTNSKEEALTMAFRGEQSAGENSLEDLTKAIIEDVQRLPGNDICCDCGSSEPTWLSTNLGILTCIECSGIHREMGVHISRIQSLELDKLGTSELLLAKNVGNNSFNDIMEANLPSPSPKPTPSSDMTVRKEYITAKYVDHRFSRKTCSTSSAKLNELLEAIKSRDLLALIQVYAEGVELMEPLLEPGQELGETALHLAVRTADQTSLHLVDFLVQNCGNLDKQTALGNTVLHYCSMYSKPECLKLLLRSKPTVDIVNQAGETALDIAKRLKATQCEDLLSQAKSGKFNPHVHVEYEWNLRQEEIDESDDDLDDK
A3G deaminase: blocks human APOBEC3G single-stranded DNA deamination; Q9HC16; 330,000 compounds, 0.28% hits; inhibition, % at 20 µM; recombinant A3G, ssDNA deamination FAM/TAMRA fluorescence;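 active means inhibition of at least 40% at 20 µM, with no more than 30% in the related APOBEC3A deaminase screen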
Large screens that a line does not name were inactive; ! = a repeat was not active. Sampled rows, rich in hits. Any-hit rate of the full collection: about 2.1%.

N#C/C(=N/Nc1ccc(OC(F)(F)F)cc1)C(N)=S	none (no result: Statin myotox sup)
COc1ccc(CNC(=O)C(C)Sc2ccc(C)cc2)cc1 (stereo not given)	none (no result: Statin myotox sup)
[O-][n+]1onc2c1CCc1nnccc1-2	Statin myotox sup 84
COc1ccc(/C=C/C(=O)Nc2ccc(OC)nc2)cc1	Statin myotox sup 84
Cc1ccc(S(=O)(=O)N(C)C[C@@H]2Oc3ccc(NC(=O)C4CC4)cc3C(=O)N([C@@H](C)CO)C[C@H]2C)cc1	none (no result: APOBEC3A inh, ARFGAP1 inh, Mot1-301 SUMO, ASAP1 GAP inh, A3G deaminase)
O=c1oc2cc(OCc3ccc(F)cc3F)ccc2cc1-c1ccccn1	Statin myotox sup 130 (no result: Mot1-301 SUMO)
CC(=O)/C(=N/Nc1ccccc1)N1CCOCC1	none
CCOC(=O)C1(C)NC(c2ccc(N(C)C)cc2)C2C(=O)N(c3ccc(OC)cc3)C(=O)C21 (stereo not given)	Statin myotox sup 115
C[C@H]1CN([C@@H](C)CO)C(=O)c2cc(-c3ccccc3F)cnc2O[C@@H]1CN(C)C(=O)CN(C)C	none (no result: APOBEC3A inh, ARFGAP1 inh, Mot1-301 SUMO, ASAP1 GAP inh, A3G deaminase)
CC(N)C12CC3CC(CC(C3)C1)C2 (stereo not given)	Mot1-301 SUMO 329!
C[C@H](CO)N1C[C@H](C)[C@H](CN(C)S(=O)(=O)c2ccccc2)Oc2c(NC(=O)c3nc4ccccc4s3)cccc2C1=O	none (no result: APOBEC3A inh, ARFGAP1 inh, Mot1-301 SUMO, ASAP1 GAP inh, A3G deaminase)
CC1CCC(C(=O)NC(C(=O)NCc2ccccn2)C(C)C)CC1 (stereo not given)	Mot1-301 SUMO 344 (no result: Statin myotox sup)
C[C@@H]1CN([C@H](C)CO)C(=O)c2cccc(N(C)C)c2O[C@H]1CN(C)Cc1ccccc1	none (no result: APOBEC3A inh, ARFGAP1 inh, Mot1-301 SUMO, ASAP1 GAP inh, A3G deaminase)
COc1cc(Cl)c(C)cc1NC(=O)COC(=O)c1cnc(C)cn1	Statin myotox sup 95
CCN1C(=O)N[C@@H](c2ccccc2)[C@H](C(=O)OC)[C@H]1C	none
Cc1ccc(S(=O)(=O)N(C)C[C@H]2Oc3ccc(NC(=O)NC4CCCCC4)cc3CC(=O)N([C@@H](C)CO)C[C@H]2C)cc1	none (no result: APOBEC3A inh, ARFGAP1 inh, Mot1-301 SUMO, ASAP1 GAP inh, A3G deaminase)
CO[C@@H]1CN(C)C(=O)c2cc(NC(=O)c3ccccc3F)ccc2OC[C@@H](C)N(C)C[C@@H]1C	none (no result: APOBEC3A inh, ARFGAP1 inh, Mot1-301 SUMO, ASAP1 GAP inh, A3G deaminase)
CCOC(=O)C1(C)NC(c2ccc(N(C)C)cc2)C2C(=O)N(CC)C(=O)C21 (stereo not given)	none
COC(=O)C(Cc1ccc(OC(=O)c2ccc(Cl)cc2)cc1)N1Cc2ccccc2C1=O (stereo not given)	Statin myotox sup 84
COc1ccccc1C(=O)Nc1ccc2c(c1)C(=O)N(C)[C@@H]1CC[C@@H](CC(=O)NCCc3ccncc3)O[C@H]1CO2	none (no result: APOBEC3A inh, ARFGAP1 inh, Mot1-301 SUMO, ASAP1 GAP inh, A3G deaminase)
COc1ccc(NC(=O)Nc2ccc3c(c2)C(=O)N([C@@H](C)CO)C[C@H](C)[C@@H](CN(C)Cc2ccc(-c4ccccc4)cc2)O3)cc1	none (no result: APOBEC3A inh, ARFGAP1 inh, Mot1-301 SUMO, ASAP1 GAP inh, A3G deaminase)
COc1ccc(S(=O)(=O)Nc2ccc3c(c2)[C@H]2C[C@H](CC(=O)N(C)C)O[C@@H](CO)[C@H]2O3)cc1	none (no result: APOBEC3A inh, ARFGAP1 inh, Mot1-301 SUMO, ASAP1 GAP inh, A3G deaminase)
CCN(CC)S(=O)(=O)c1ccc2c(c1)nc(SCC(=O)N1CCCCCC1)n2-c1ccc(OC)cc1	none (no result: Statin myotox sup)
C/C(=N\OC(=O)NC(C)C)c1sc(-c2ccc(Cl)cc2)nc1C	Statin myotox sup 71
Cc1cccc2cc(COC(=O)c3ccccc3)c(=O)[nH]c12	none (no result: Mot1-301 SUMO)
COc1ccc(CSc2nnc(Cc3sc(-c4ccccc4)nc3-c3ccccc3)o2)cc1	Statin myotox sup 96 (no result: Mot1-301 SUMO)
COC(=O)NC(=C(Cl)Cl)S(=O)(=O)c1ccccc1	Statin myotox sup 147
O=C(CC1C(=O)NCCN1Cc1c(F)cccc1Cl)NC1CCCCCC1 (stereo not given)	none
Cc1ccc(CNC(=O)COc2cc(O)c3c(c2)OC(C)(C)CC3=O)cc1	none
Cc1cccc2cc(COC(=O)c3cccnc3)c(=O)[nH]c12	Statin myotox sup 102
COc1ccc(NC(=O)c2ccc(N3C(=O)C4CC=C(Cl)CC4C3=O)cc2)cc1 (stereo not given)	none
O=c1cc(-c2ccncc2)oc2ccccc12	Statin myotox sup 115
O=C(C[C@H]1C=C[C@@H](NC(=O)C2CCOCC2)[C@H](CO)O1)Nc1ccc(-c2ccccc2)cc1	none (no result: APOBEC3A inh, ARFGAP1 inh, Mot1-301 SUMO, ASAP1 GAP inh, A3G deaminase)
CC(=O)Cc1cc(O)c2ccccc2c1OC(=O)c1ccc(Br)cc1	Statin myotox sup 88
O=C(c1cnn2c(C(F)F)cc(-c3ccccc3)nc12)N1CCc2ccccc21	Statin myotox sup 118

Assay outcomes from PubChem.
